The subject of series [1] is Plasmodium falciparum. The series is described as follows: Antimalarial activity after 72hrs against chloroquine-sensitive Plasmodium falciparum 3D7 infected erythrocytes. In kind it is functional, organism-based. The conditions noted are these: 3D7, 72 h. The procedure, abridged: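 Serial dilutions in screening medium, seven concentrations (top 500 ng/mL, or 100 ng/mL for some compounds), duplicate wells. Added 2.5% haematocrit erythrocytes at 0.5% parasitaemia. Uninfected erythrocytes without drug as negative control, CQ as positive control. After 72 h, SYBR Green I in lysis buffer (20 mM tris pH 7.5, 5 mM EDTA, saponin, Triton X-100), 1 h room temperature, fluorescence read.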

Series [2] can be described thus: Selectivity index, ratio of IC50 for african green monkey (Cercopithecus aethiops) Vero cells to IC50 for chloroquine-sensitive Plasmodium falciparum 3D7. The format is toxicity, cell-based. The conditions noted are these: read-out: Ratio IC50. An outline of the steps: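 Vero cells at 1 × 10⁴ cells/well were exposed to varying compound concentrations, highest 100 µg/mL, for 72 h. Viability was measured by MTT. Cytotoxic IC50 was taken from non-linear regression of dose–response curves and divided by the 3D7 IC50 to give the index.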

Series [3] has as its system Plasmodium yoelii. The series is described as follows: Antimalarial activity as reduced parasitaemia after 4 days against Plasmodium yoelii N67 infected Swiss mice (Mus musculus) at 50 mg/kg/day intraperitoneal dose. The arrangement: scale not given: the % may be the effect or the level left. The format is functional, N-67. An outline of the steps:
(§1)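 Swiss mice (22 ± 2 g), groups of five, inoculated day 0 with P. yoelii N-67-parasitized RBC. Dosed 50 mg/kg/day i.p. once daily, days 0–3, as aqueous suspension with a few drops of Tween 80 in 0.2 mL. Parasitaemia read from thin blood smears on days 4–6. Group mean gave % suppression versus untreated controls. CQ-treated mice as reference.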

For series [4], the system named is Plasmodium yoelii. The series is described as follows: Antimalarial activity as reduced parasitaemia after 6 days against Plasmodium yoelii N67 infected Swiss mice (Mus musculus) at 50 mg/kg/day intraperitoneal dose. Set-up: scale not given: the % may be the effect or the level left. In kind it is functional, N-67. An outline of the steps:
as §1

The test system of series [5] is Mus musculus. The series is described as follows: Toxicity to Plasmodium yoelii N-67 infected Swiss mice (Mus musculus) assessed as survival at 50 mg/kg/day, intraperitoneally after 28 days. In kind it is organism-based. The arrangement: route intraperitoneal. The note with it: in vivo, ip, 672 h. The procedure, abridged: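 Swiss mice were infected on day 0 with parasitized RBC of CQ-resistant P. yoelii N-67. Groups of five were dosed intraperitoneally at 50 mg/kg/day, once daily on days 0–3. Compounds were given as aqueous suspensions with a few drops of Tween 80. Survival was followed for 28 days. CQ-treated mice served as reference controls.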

In brackets after ≈: the same amount, converted by molar mass.

Turning to `Clc1ccc2c(NCCN3CCN(c4nc(Nc5ccccc5)nc(N5CCCCC5)n4)CC3)ccnc2c1`, the IC50 – broadly, the concentration needed to halve the response being measured – in series [1] was found to be 0.0178 µg/mL (≈ 0.0328 µM). Also, the selectivity ratio in series [2] amounted to 117. The Activity in series [3] turned out to be 66.67%; in series [4], 55.36%.

`Cc1ccccc1Nc1nc(N2CCOCC2)nc(N2CCN(CCNc3ccnc4cc(Cl)ccc34)CC2)n1` came in with an IC50 in series [1] of 0.0192 µg/mL (≈ 0.0342 µM). Further, in series [2], the selectivity ratio worked out at 377.

In series [1], `Clc1ccc2c(NCCN3CCN(c4nc(N5CCCCC5)nc(N5CCCCC5)n4)CC3)ccnc2c1` returned an IC50 of 0.0444 µg/mL (≈ 0.0828 µM). The selectivity ratio in series [2] was 53.2.

In series [1], `CCN1CCN(c2nc(Nc3ccc(C)cc3)nc(N3CCN(CCNc4ccnc5cc(Cl)ccc45)CC3)n2)CC1` returned an IC50 of 0.019 µg/mL (≈ 0.0324 µM). Also, the selectivity ratio in series [2] is 41.

In series [1], `Cc1ccccc1Nc1nc(NC2CCCCC2)nc(N2CCN(CCNc3ccnc4cc(Cl)ccc34)CC2)n1` registered an IC50 of 0.194 µg/mL (≈ 0.34 µM). The selectivity ratio in series [2] is 29.

As to `Cc1ccc(Nc2nc(N3CCOCC3)nc(N3CCN(CCNc4ccnc5cc(Cl)ccc45)CC3)n2)cc1`, in series [1], the IC50 was found to be 0.0435 µg/mL (≈ 0.0776 µM). Also, the selectivity ratio in series [2] turned out to be 512.

Consider `Clc1ccc2c(NCCN3CCN(c4nc(Nc5ccccc5)nc(N5CCOCC5)n4)CC3)ccnc2c1`, for which, in series [1], it took 0.0213 µg/mL (≈ 0.039 µM) to reach half-maximal inhibition (IC50). Moreover, the selectivity ratio in series [2] was found to be 470.

With `Cc1ccccc1Nc1nc(Nc2ccccc2C)nc(N2CCN(CCNc3ccnc4cc(Cl)ccc34)CC2)n1`, the IC50 in series [1] came to 0.186 µg/mL (≈ 0.32 µM). Besides, the selectivity ratio in series [2] was found to be 75.3.

For `Cc1ccc(Nc2nc(NC3CCCCC3)nc(N3CCN(CCNc4ccnc5cc(Cl)ccc45)CC3)n2)cc1`, in series [1], the IC50 came out at 0.256 µg/mL (≈ 0.447 µM). Besides, the selectivity ratio in series [2] stood at 115.

The compound `Fc1ccccc1Nc1nc(N2CCCCC2)nc(N2CCN(CCNc3ccnc4cc(Cl)ccc34)CC2)n1` displayed an IC50 in series [1] of 0.159 µg/mL (≈ 0.283 µM). Further, in series [2], the selectivity ratio stood at 14.9.

Consider `Cc1ccc(Nc2nc(N3CCN(CCNc4ccnc5cc(Cl)ccc45)CC3)nc(N3CCN(c4ccccc4)CC3)n2)cc1`, for which the IC50 in series [1] stood at 0.0646 µg/mL (≈ 0.102 µM). Further, the selectivity ratio in series [2] is 52.2.

For `Fc1ccc(Nc2nc(NC3CCCCC3)nc(N3CCN(CCNc4ccnc5cc(Cl)ccc45)CC3)n2)cc1`, half-maximal inhibition in series [1] (IC50) was put at 0.00783 µg/mL (≈ 0.0136 µM). Besides, in series [2], the selectivity ratio turned out to be 262. In addition, the values for the Activity in series [3] and in series [4] were 74.81% and 71.75%, respectively.

As for `CCN(CC)CCCC(C)Nc1ccnc2cc(Cl)ccc12` (stereo unspecified) [CHLOROQUINE], the Activity in series [3] was 99.9%; in series [4], 94.26%.

Consider `Clc1ccc2c(NCCN3CCN(c4nc(NC5CCCCC5)nc(N5CCCCC5)n4)CC3)ccnc2c1`, for which the Activity result is given as “Toxic” in series [5], 99.9% in series [3] and 99.11% in series [4]. In series [1], this compound returned an IC50 of 0.00443 µg/mL (≈ 0.00805 µM). The selectivity ratio in series [2] amounted to 481.

In turn, `O=CN1CCN(c2nc(N3CCOCC3)nc(N3CCN(CCNc4ccnc5cc(Cl)ccc45)CC3)n2)CC1` showed an IC50 in series [1] of 0.0105 µg/mL (≈ 0.0185 µM). Besides, the selectivity ratio in series [2] came to 4110.

Compound `Clc1ccc2c(NCCN3CCN(c4nc(Nc5ccccc5)nc(Nc5ccccc5)n4)CC3)ccnc2c1` yielded an IC50 in series [1] of 0.0756 µg/mL (≈ 0.137 µM). The selectivity ratio in series [2] is 27.8.

`CCN1CCN(c2nc(Nc3ccccc3)nc(N3CCN(CCNc4ccnc5cc(Cl)ccc45)CC3)n2)CC1` returned an IC50 in series [1] of 0.038 µg/mL (≈ 0.0663 µM). Also, the selectivity ratio in series [2] was determined as 41.8.

`Clc1ccc2c(NCCN3CCN(c4nc(Nc5ccccc5)nc(NC5CCCCC5)n4)CC3)ccnc2c1` had an IC50 in series [1] of 0.0162 µg/mL (≈ 0.0291 µM). Also, the selectivity ratio in series [2] amounted to 154. Besides, the Activity in series [3] turned out to be 86.43%; in series [4], 78.73%.

Compound `Fc1ccc(Nc2nc(N3CCCCC3)nc(N3CCN(CCNc4ccnc5cc(Cl)ccc45)CC3)n2)cc1` returned an IC50 in series [1] of 0.00715 µg/mL (≈ 0.0127 µM). In series [2], the selectivity ratio is 329. The Activity is 99.9% in series [3] and 96.51% in series [4].

The compound `Cc1ccc(Nc2nc(Nc3ccc(C)cc3)nc(N3CCN(CCNc4ccnc5cc(Cl)ccc45)CC3)n2)cc1` had an IC50 in series [1] of 0.0383 µg/mL (≈ 0.0659 µM). Further, the selectivity ratio in series [2] was determined as 155.

These data come from ChEMBL document CHEMBL1152160, “Synthesis and bioevaluation of hybrid 4-aminoquinoline triazines as a new class of antimalarial agents” (Bioorg Med Chem Lett, 2008).
